Article PMC10159923 (Lab on a chip, 2023)
One block for each substance: values may come before it.

Columns and labels:
A431 cells = assay: Phase contrast imaging of cell spreading on coated metasurfaces; type: cell-based, human; details: Fig. S2
[1] = test system: cells (cell type not given); details: among others, including collagen and PDL; cited from earlier work
PAR1/PAR2 = assay: MEIRS cellular response of A431 cells to PAR peptides / control peptide; type: cell-based, human
Procedure, shortened: (§1)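 A431 cells (ATCC, passage <15) were seeded at ~500,000/mL in DMEM + 10% FBS on fibronectin-coated (10 μg/mL) metasurface wells and incubated overnight. Medium was then swapped to L15 + 1% antibiotic-antimycotic. One baseline spectrum preceded manual addition of peptide in L15. FTIR reflectance was taken at room temperature, every 4 min per well, for 1 h. Spectra were differenced from t = 0, and first-PC signals were extracted from the protein, plasmonic and lipid windows (mean ± standard error, n = 4).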

PAR1 = target: T1, PAR1 (Homo sapiens, UniProt P25116); assay: MEIRS cellular response of A431 cells to PAR1 activating peptide; type: cell-based
T1 sequence (P25116 22-425): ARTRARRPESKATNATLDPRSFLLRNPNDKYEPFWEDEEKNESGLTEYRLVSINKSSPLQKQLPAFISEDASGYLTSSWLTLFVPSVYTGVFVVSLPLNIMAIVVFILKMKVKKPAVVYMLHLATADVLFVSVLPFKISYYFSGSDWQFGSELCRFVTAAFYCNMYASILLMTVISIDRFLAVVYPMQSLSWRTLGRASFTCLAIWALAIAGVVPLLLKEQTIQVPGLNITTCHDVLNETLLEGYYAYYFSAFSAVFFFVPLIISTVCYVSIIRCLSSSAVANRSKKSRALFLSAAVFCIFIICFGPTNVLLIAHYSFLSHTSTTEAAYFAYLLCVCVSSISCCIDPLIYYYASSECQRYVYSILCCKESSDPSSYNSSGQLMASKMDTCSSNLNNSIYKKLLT
Procedure, shortened: as §1

Substance: fibronectin
- cell spreading, phase contrast morphology (A431 cells): cells spread well
- best coating material by electric impedance [1]: often the best coating material

- duration of gradual decrease in cellular signal back to baseline level (PAR1; MEIRS PC1 signal, after peak): about 30 min
- time of cellular signal peak after peptide addition (PAR1; MEIRS PC1 signal, Δt = 4 min, n = 4): 8 to 12 min
- initial change in cellular signal on addition of peptide (PAR1; as soon as the peptides were added): rapid increase in the cellular signal
Substance: SFLLR-NH2
- peak amplitude of cellular signal (SFLLR vs SLIGKV) (PAR1/PAR2; 100 μM): similar
- course of cellular signal after maximal point (PAR1; MEIRS PC1 signal): decreased right after the maximal point was reached

Substance: VKGILS-NH2
- cellular response to control peptide (PAR1/PAR2; MEIRS PC1 signal, n = 4): very little response from the cells
